This is an account of results in ChEMBL document CHEMBL1129942, “Synthesis and structure-activity relationship of a new series of potent AT1 selective angiotensin II receptor antagonists: 5-(biphenyl-4-ylmethyl)pyrazoles” (J Med Chem, 1997).

The test system of test [1] is Rattus norvegicus. Description: Maximum fall in blood pressure (mmHg) in groups of four sodium-depleted rats, after administration of test compounds at the indicated dose (mg/kg, p.o.). It counts as functional. In a few lines:
(§1)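 Male Sprague-Dawley rats (250 g) implanted with a telemetry device; after 1 week placed on a sodium-deficient diet and given furosemide 5 mg/kg sc at 48, 24 and 1 h before oral dosing. Blood pressure and heart rate recorded continuously for up to 48 h postdose. Maximum fall in blood pressure (mmHg) taken per group of four rats; doses of 10 mg/kg po or less.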

Test [2] has as its system Rattus norvegicus. Kind of test: Maximum fall in blood pressure in groups of four sodium-depleted rats, after peroral administration at the 3 mg/Kg. It counts as functional. In a few lines: as §1
The subject of test [3] is Rattus norvegicus. Description: Percent peak inhibition of pressor response induced by exogenously administered AII (submaximal dose (mg/kg) ) in groups of 2 or more pithed rats. It counts as functional. Also noted: concentration or dose not given beside the values.
Test [4] deals with Rattus norvegicus. Kind of test: Percent peak inhibition of pressor response induced by exogenously administered AII at 3 mg/kg in 2 or more pithed rats. It is filed as functional.
Test [5] addresses T1, Angiotensin II receptor (AT-1) type-1 (Rattus norvegicus, UniProt P29089+P25095).
T1 sequence (P29089 whole entry): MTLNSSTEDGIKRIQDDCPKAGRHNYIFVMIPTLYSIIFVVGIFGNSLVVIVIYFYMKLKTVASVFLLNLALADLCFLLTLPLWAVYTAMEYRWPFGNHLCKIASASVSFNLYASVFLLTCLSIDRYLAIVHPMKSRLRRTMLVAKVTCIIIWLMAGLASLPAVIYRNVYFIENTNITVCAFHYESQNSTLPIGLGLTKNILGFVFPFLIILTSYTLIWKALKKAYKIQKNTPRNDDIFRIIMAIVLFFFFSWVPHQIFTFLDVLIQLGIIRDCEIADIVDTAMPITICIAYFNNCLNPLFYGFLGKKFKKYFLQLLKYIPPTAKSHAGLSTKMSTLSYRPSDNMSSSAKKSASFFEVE
T1 sequence (P25095 whole entry): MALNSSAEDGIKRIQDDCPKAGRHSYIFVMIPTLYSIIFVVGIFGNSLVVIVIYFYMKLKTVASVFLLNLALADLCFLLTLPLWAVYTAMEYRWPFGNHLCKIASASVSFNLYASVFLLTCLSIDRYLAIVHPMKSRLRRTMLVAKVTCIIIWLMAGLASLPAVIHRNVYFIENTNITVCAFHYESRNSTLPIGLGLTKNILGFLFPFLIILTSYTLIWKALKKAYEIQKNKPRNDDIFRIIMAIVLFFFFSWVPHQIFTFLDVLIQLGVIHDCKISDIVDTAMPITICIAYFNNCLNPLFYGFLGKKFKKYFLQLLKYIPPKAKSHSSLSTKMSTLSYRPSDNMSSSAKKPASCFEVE
Kind of test: In vitro binding affinity for rat liver angiotensin II receptor type 1, determined by displacement of the specially bound [3H]AII radioligand.

Test [6] concerns Rattus norvegicus. Kind of test: Percent peak inhibition of pressor response induced by exogenously administered AII at 1 mg/kg in 2 or more pithed rats. It is filed as functional.
The test system of test [7] is Rattus norvegicus. Description: Percent peak inhibition of pressor response induced by exogenously administered AII at 0.3 mg/kg in 2 or more pithed rats. It is filed as functional.

Usually Inhibition stands for the change of the read-out against control, counted positive when it falls. As usually defined, the inhibition in vivo is the share of the control response that was lost under treatment. What is called IC50 is the point on the concentration scale where inhibition reaches its midpoint.

`CCCCc1nc(Cl)c(CO)n1Cc1ccc(-c2ccccc2-c2nnn[nH]2)cc1` [LOSARTAN]: the Activity in test [1] is listed as 39 mmHg; in test [2] it was 13 mmHg. The same compound came in with an Inhibition in test [3] of 62.5%. In test [4], this compound gave an inhibition in vivo at 3 mg/kg of 93.5%.

Take `CCn1nc(C)c(C(=O)O)c1Cc1ccc(-c2ccccc2-c2nn[nH]n2)cc1`: the concentration for half-maximal inhibition (IC50) in test [5] is given as 120 nM. The compound also registered an inhibition in vivo at 1 mg/kg in test [6] of 61.2%.

In test [5], `CCCCn1nc(C)c(C(=O)OC)c1Cc1ccc(-c2ccccc2-c2nn[nH]n2)cc1` registered an IC50 of 55 nM. In addition, in test [4], 3 mg/kg produced 52.5% inhibition in vivo.

On to `CCCCn1nc(-c2ccccc2)c(C(=O)O)c1Cc1ccc(-c2ccccc2-c2nn[nH]n2)cc1`, for which the IC50 in test [5] came out at 9 nM. In addition, the inhibition in vivo at 3 mg/kg in test [4] was found to be 44.1%.

As for `CCCCn1nc(C)c(CO)c1Cc1ccc(-c2ccccc2-c2nn[nH]n2)cc1`, the IC50 in test [5] was found to be 350 nM. Besides, the inhibition in vivo at 3 mg/kg in test [4] worked out at 11.5%.

`CCCn1nc(C2CC2)c(C(N)=O)c1Cc1ccc(-c2ccccc2S(=O)(=O)NC(=O)c2ccccc2)cc1` showed an IC50 in test [5] of 7.4 nM. This compound also had an inhibition in vivo at 0.3 mg/kg in test [7] of 63.8%.

Turning to `CCCCn1nc(CC)c(C(=O)O)c1Cc1ccc(-c2ccccc2-c2nn[nH]n2)cc1`, the half-maximal inhibitory concentration (IC50) in test [5] amounted to 8.7 nM. The Activity in test [2] was 20 mmHg. This compound also registered an inhibition in vivo at 0.3 mg/kg in test [7] of 65.2%.

For the compound `CCCCn1nc(C)c(C(=O)O)c1Cc1ccc(-c2ccccc2S(=O)(=O)NC(=O)OCC(C)C)cc1`, the IC50 in test [5] stood at 30 nM. Moreover, in test [2], the Activity was determined as 25 mmHg. In test [6], this compound displayed an inhibition in vivo at 1 mg/kg of 76.3%.

`CCCCn1nc(C)c(C(N)=O)c1Cc1ccc(-c2ccccc2-c2nn[nH]n2)cc1` yielded an IC50 in test [5] of 70 nM. In addition, the inhibition in vivo at 3 mg/kg in test [4] stood at 74.9%.

For `Cc1nn(-c2ccccc2)c(Cc2ccc(-c3ccccc3-c3nn[nH]n3)cc2)c1C(=O)O`, the half-maximal inhibitory concentration (IC50) in test [5] is reported as 78 nM. Also, the inhibition in vivo at 3 mg/kg in test [4] came out at 57.4%.

With `CCCCn1nc(C)c(C=O)c1Cc1ccc(-c2ccccc2-c2nn[nH]n2)cc1`, the IC50 in test [5] amounted to 74 nM. Besides, testing at 1 mg/kg in test [6] gave an inhibition in vivo of 40.8%.

With `CCCCn1nc(Cc2ccc(-c3ccccc3-c3nn[nH]n3)cc2)c(C(=O)O)c1CC`, in test [5], the 50% inhibitory concentration (IC50) is listed as 110 nM. This compound displayed an inhibition in vivo at 3 mg/kg in test [4] of 22.9%.

Compound `CCCCc1nc(Cl)c(C(=O)O)n1Cc1ccc(-c2ccccc2-c2nn[nH]n2)cc1` [CARBOXYLIC ACID METABOLITE] registered an inhibition in vivo at 1 mg/kg in test [6] of 76.9%.

Compound `CCCCn1nc(C)c(C(=O)O)c1Cc1ccc(-c2ccccc2-c2nn[nH]n2)cc1` yielded an Activity in test [2] of 20 mmHg. In addition, the inhibition in vivo at 0.3 mg/kg in test [7] came out at 62.6%.

As to `CCCn1nc(C2CC2)c(C(N)=O)c1Cc1ccc(-c2ccccc2-c2nn[nH]n2)cc1`, the IC50 in test [5] is given as 9.9 nM. Further, the inhibition in vivo at 1 mg/kg in test [6] amounted to 80.6%.

For `CCCn1nc(Cc2ccc(-c3ccccc3-c3nn[nH]n3)cc2)c(C(=O)O)c1C(C)C`, the IC50 in test [5] is 490 nM.

In the case of `CCCn1nc(C)c(C(=O)O)c1Cc1ccc(-c2ccccc2-c2nn[nH]n2)cc1`, in test [5], the IC50 turned out to be 9.3 nM. In addition, the Activity in test [2] is 0 mmHg. The same compound registered an inhibition in vivo at 1 mg/kg in test [6] of 77.8%.
